The species entered for assay [1] is Rattus norvegicus. Description: Relative potency of compound to inhibit insulin secretion […]. The assay is classed as functional.
Assay [2] is filed under the species Rattus norvegicus. As to the kind of experiment: Relative potency of compound to inhibit growth hormone secretion in rat anterior pituitary cells. The format is functional, Pituitary gland cell.
For assay [3], the species on record is Rattus norvegicus. Description: Relative potency of compound to inhibit glucagon secretion […]. The format is functional.
Assay [4] concerns the target Somatostatin receptor type 1 (Homo sapiens, UniProt P30872). Description: Inhibition of 125I-[Leu8,D-Trp22,Tyr25]SRIF-28 binding to human somatostatin receptor type 1. An outline of the steps:
(§1)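 Human sst1 or sst5 receptor stably expressed in CHO-K1 cells. 20 µm cryostat sections of cell membrane pellets were used for receptor autoradiography. IC50 (nM) came from competitive radioligand displacement. Values are mean ± SEM when N ≥ 3; otherwise mean with single values.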

Assay [5] addresses Somatostatin receptor type 5 (Homo sapiens, UniProt P35346). As to the kind of experiment: Inhibition of 125I-[Leu8,D-Trp22,Tyr25]SRIF-28 binding to human somatostatin receptor type 5. An outline of the steps:
as §1

Assay [6] deals with Somatostatin receptor type 4 (Homo sapiens, UniProt P31391). As to the kind of experiment: Inhibition of 125I-[Leu8,D-Trp22,Tyr25]SRIF-28 binding to human somatostatin receptor type 4.
Somatostatin receptor type 4, sequence (P31391 whole entry): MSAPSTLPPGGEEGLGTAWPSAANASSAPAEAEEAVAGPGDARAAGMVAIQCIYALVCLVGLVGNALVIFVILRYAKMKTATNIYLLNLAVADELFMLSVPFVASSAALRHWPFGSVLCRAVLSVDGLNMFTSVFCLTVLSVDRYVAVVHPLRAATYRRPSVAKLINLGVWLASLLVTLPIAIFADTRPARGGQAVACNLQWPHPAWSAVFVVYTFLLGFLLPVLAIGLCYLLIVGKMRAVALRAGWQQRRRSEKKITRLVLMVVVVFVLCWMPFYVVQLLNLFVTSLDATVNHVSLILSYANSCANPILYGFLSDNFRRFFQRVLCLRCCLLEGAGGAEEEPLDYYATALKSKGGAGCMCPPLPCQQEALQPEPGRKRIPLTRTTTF
Assay [7] addresses Somatostatin receptor type 3 (Homo sapiens, UniProt P32745). As to the kind of experiment: Inhibition of 125I-[Leu8,D-Trp22,Tyr25]SRIF-28 binding to human somatostatin receptor type 3. In outline:
(§2)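 Human sst2 or sst3 receptor stably expressed in CCL39 cells. 20 µm cryostat sections of cell membrane pellets were used for autoradiographic binding. IC50 (nM) came from competitive displacement. Values are mean ± SEM when N ≥ 3; otherwise mean with single values.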

Assay [8] concerns the target Somatostatin receptor type 2 (Homo sapiens, UniProt P30874). Description: Inhibition of 125I-[Leu8,D-Trp22,Tyr25]SRIF-28 binding to human somatostatin receptor type 2. An outline of the steps:
as §2

In ChEMBL document CHEMBL1141179 (J Med Chem, 2005) one finds Relative potency and IC50 data, which are given here for 14 compounds.

pIC50: −log10 of the molar value. Bridge positions count the residues as written; N and C are the ends. Square brackets hold non-standard residues; d marks the D form. Peptide text beside a SMILES is read from it.

Somatostatin receptor type 1, sequence (P30872 whole entry): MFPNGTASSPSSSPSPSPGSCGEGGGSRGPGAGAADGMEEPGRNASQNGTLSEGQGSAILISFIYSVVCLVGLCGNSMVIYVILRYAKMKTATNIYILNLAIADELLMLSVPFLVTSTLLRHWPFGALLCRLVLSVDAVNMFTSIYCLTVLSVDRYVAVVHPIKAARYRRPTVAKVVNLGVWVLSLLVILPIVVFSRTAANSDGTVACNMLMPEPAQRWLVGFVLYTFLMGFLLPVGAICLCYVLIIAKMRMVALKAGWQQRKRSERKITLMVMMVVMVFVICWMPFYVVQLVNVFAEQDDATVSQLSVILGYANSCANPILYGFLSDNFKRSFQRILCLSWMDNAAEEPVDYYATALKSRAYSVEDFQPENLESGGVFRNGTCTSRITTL
Somatostatin receptor type 5, sequence (P35346 whole entry): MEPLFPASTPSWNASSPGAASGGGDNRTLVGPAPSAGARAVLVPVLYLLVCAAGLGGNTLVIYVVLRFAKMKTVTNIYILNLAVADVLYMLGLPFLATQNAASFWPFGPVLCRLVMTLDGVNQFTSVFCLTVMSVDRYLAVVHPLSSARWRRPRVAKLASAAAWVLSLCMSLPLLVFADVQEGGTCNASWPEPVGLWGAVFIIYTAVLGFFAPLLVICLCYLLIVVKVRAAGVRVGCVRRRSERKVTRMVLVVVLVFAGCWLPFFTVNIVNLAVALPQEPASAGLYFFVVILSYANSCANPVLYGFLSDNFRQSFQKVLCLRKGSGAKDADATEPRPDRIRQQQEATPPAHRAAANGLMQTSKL
Somatostatin receptor type 3, sequence (P32745 whole entry): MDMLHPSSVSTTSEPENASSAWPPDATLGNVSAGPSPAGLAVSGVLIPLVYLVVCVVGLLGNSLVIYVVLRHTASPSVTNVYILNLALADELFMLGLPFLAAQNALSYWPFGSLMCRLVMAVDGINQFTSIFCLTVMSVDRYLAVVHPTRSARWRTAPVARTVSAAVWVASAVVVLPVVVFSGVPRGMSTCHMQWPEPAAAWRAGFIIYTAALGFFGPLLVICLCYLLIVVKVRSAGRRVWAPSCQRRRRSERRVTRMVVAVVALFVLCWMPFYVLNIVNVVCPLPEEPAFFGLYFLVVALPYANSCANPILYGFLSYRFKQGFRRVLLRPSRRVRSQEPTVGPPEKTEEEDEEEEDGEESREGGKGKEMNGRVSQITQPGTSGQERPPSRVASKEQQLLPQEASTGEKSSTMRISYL
Somatostatin receptor type 2, sequence (P30874 whole entry): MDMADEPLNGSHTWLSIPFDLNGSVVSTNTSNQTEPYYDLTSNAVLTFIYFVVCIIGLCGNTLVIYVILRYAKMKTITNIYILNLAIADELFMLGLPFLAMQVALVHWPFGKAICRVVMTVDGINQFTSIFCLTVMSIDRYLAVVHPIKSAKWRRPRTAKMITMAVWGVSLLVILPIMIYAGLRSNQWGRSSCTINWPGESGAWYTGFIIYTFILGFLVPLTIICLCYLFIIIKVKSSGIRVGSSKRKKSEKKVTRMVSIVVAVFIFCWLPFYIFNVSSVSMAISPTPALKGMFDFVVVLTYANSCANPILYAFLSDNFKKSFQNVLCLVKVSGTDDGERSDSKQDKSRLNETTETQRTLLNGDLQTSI

On to `C[C@@H](O)[C@@H]1NC(=O)[C@H](CCCCN)NC(=O)[C@@H](Cc2c[nH]c3ccccc23)NC(=O)[C@H](Cc2ccccc2)NC(=O)[C@H](Cc2ccccc2)NC(=O)[C@H](CCCCN)NC(=O)[C@@H](N)CSSC[C@@H](C(=O)O)NC(=O)[C@H](Cc2ccccc2)NC1=O`, for which the Relative potency in assay [1] stood at 310; in assay [2], 15; in assay [3], 115.

On to `C[C@@H](O)[C@@H]1NC(=O)[C@H](CCCCN)NC(=O)[C@@H](Cc2c[nH]c3ccccc23)NC(=O)[C@H](Cc2ccccc2)NC(=O)[C@H](Cc2ccccc2)NC(=O)[C@H](CC(N)=O)NC(=O)[C@@H](N)CSSC[C@@H](C(=O)O)NC(=O)[C@H](Cc2ccccc2)NC1=O`, for which the figures for the Relative potency in assay [1], in assay [2] and in assay [3] were 72, below 1 and below 1, respectively.

In the case of `C[C@@H](O)[C@@H]1NC(=O)[C@H](CCCCN)NC(=O)[C@@H](Cc2c[nH]c3ccccc23)NC(=O)[C@H](Cc2ccccc2)NC(=O)[C@H](Cc2ccccc2)NC(=O)[C@@H](N)CSSC[C@@H](C(=O)O)NC1=O`, the Relative potency in assay [1] is reported as below 1; in assay [2] it was 0.07; in assay [3], below 1.

With `CC(C)NCc1ccc(C[C@@H]2NC(=O)[C@@H](Cc3c[nH]c4ccccc34)NC(=O)[C@@H]3CCC(=O)NCC(=O)NCC[C@H](NC(=O)[C@H](Cc4ccccc4)NC(=O)[C@H]([C@@H](C)O)NC2=O)C(=O)N[C@@H](CO)C(=O)N[C@H](C(=O)O)CSSC[C@H](NC(=O)[C@@H](N)Cc2ccc(O)cc2)C(=O)N[C@@H](CCCCN)C(=O)N[C@@H](Cc2ccccc2)C(=O)N3)cc1`, the pIC50 in assay [4], in assay [5], in assay [6], in assay [7] and in assay [8] was below 6.00 throughout.

With `CC(C)NCc1ccc(C[C@@H]2NC(=O)[C@@H](Cc3c[nH]c4ccccc34)NC(=O)[C@@H]3CCC(=O)NCCCCC[C@H](NC(=O)[C@H](Cc4ccccc4)NC(=O)[C@H]([C@@H](C)O)NC2=O)C(=O)N[C@@H](CO)C(=O)N[C@H](C(=O)O)CSSC[C@H](NC(=O)[C@@H](N)Cc2ccc(O)cc2)C(=O)N[C@@H](CCCCN)C(=O)N[C@@H](Cc2ccccc2)C(=O)N3)cc1`, the pIC50 was 7.03 in assay [4]; below 6.00 in assay [5]; below 6.00 in assay [6]; below 6.00 in assay [7]; below 6.00 in assay [8].

Consider `C[C@@H](O)[C@@H]1NC(=O)[C@H](Cc2ccccc2)NC(=O)[C@H]([C@@H](C)O)NC(=O)[C@H](CCCCN)NC(=O)[C@@H](Cc2c[nH]c3ccccc23)NC(=O)[C@H](Cc2ccccc2)NC(=O)[C@H](Cc2ccccc2)NC(=O)[C@H](CC(N)=O)NC(=O)[C@@H](N)CSSC[C@@H](C(=O)O)NC1=O`, for which the Relative potency in assay [1] is listed as 75; in assay [2] it was 8.

Regarding `CC(C)NCc1ccc(C[C@@H]2NC(=O)[C@@H](Cc3c[nH]c4ccccc34)NC(=O)[C@@H]3CCC(=O)NCCCCCC[C@H](NC(=O)[C@H](Cc4ccccc4)NC(=O)[C@H]([C@@H](C)O)NC2=O)C(=O)N[C@@H](CO)C(=O)N[C@H](C(=O)O)CSSC[C@H](NC(=O)[C@@H](N)Cc2ccc(O)cc2)C(=O)N[C@@H](CCCCN)C(=O)N[C@@H](Cc2ccccc2)C(=O)N3)cc1`, the negative-log IC50 (pIC50) in assay [4] is 7.80; in assay [5] it was below 6.00; in assay [6], below 6.00; in assay [7], below 6.00; in assay [8] it was below 6.00.

On to `CC(C)NCc1ccc(C[C@@H]2NC(=O)[C@@H](Cc3c[nH]c4ccccc34)NC(=O)[C@@H]3CCC(=O)NCCCC[C@H](NC(=O)[C@H](Cc4ccccc4)NC(=O)[C@H]([C@@H](C)O)NC2=O)C(=O)N[C@@H](CO)C(=O)N[C@H](C(=O)O)CSSC[C@H](NC(=O)[C@@H](N)Cc2ccc(O)cc2)C(=O)N[C@@H](CCCCN)C(=O)N[C@@H](Cc2ccccc2)C(=O)N3)cc1`, for which the pIC50 in assay [4] is 7.28; in assay [5], below 6.00; in assay [6] it was below 6.00; in assay [7], below 6.00; in assay [8], below 6.00.

As to `CC(C)NCc1ccc(C[C@@H]2NC(=O)[C@@H](Cc3c[nH]c4ccccc34)NC(=O)[C@@H]3CCC(=O)NCCCCC[C@@H](NC(=O)[C@H](Cc4ccccc4)NC(=O)[C@H]([C@@H](C)O)NC2=O)C(=O)N[C@@H](CO)C(=O)N[C@H](C(=O)O)CSSC[C@H](NC(=O)[C@@H](N)Cc2ccc(O)cc2)C(=O)N[C@@H](CCCCN)C(=O)N[C@@H](Cc2ccccc2)C(=O)N3)cc1`, the pIC50 in assay [4] is 6.11; in assay [5], below 6.00; in assay [6], 7.00; in assay [7] it was below 6.00; in assay [8], below 6.00.

In the case of `C[C@@H](O)[C@@H]1NC(=O)[C@H](Cc2ccccc2)NC(=O)[C@H]([C@@H](C)O)NC(=O)[C@H](CCCCN)NC(=O)[C@@H](Cc2c[nH]c3ccccc23)NC(=O)[C@H](Cc2ccccc2)NC(=O)[C@H](Cc2ccccc2)NC(=O)[C@@H](N)CSSC[C@@H](C(=O)O)NC(=O)[C@H](CO)NC1=O`, the Relative potency is 700 in assay [1], 110 in assay [2] and below 1 in assay [3].

Consider `NCCCC[C@@H]1NC(=O)[C@@H](Cc2c[nH]c3ccccc23)NC(=O)[C@H](Cc2ccccc2)NC(=O)[C@H](Cc2ccccc2)NC(=O)[C@@H](N)CSSC[C@@H](C(=O)O)NC(=O)[C@H](Cc2ccccc2)NC1=O`, for which the Relative potency is below 1 in assay [1], below 0.01 in assay [2] and below 1 in assay [3].

Regarding `CC(C)NCc1ccc(C[C@@H]2NC(=O)[C@@H](Cc3c[nH]c4ccccc34)NC(=O)[C@@H]3CCC(=O)NCCC[C@H](NC(=O)[C@H](Cc4ccccc4)NC(=O)[C@H]([C@@H](C)O)NC2=O)C(=O)N[C@@H](CO)C(=O)N[C@H](C(=O)O)CSSC[C@H](NC(=O)[C@@H](N)Cc2ccc(O)cc2)C(=O)N[C@@H](CCCCN)C(=O)N[C@@H](Cc2ccccc2)C(=O)N3)cc1`, the pIC50 in assay [4] was 6.26; in assay [5], below 6.00; in assay [6], below 6.00; in assay [7] it was below 6.00; in assay [8] it was below 6.00.

As to `CC(C)NCc1ccc(C[C@@H]2NC(=O)[C@@H](Cc3c[nH]c4ccccc34)NC(=O)[C@@H]3CCC(=O)NCCCCCC[C@@H](NC(=O)[C@H](Cc4ccccc4)NC(=O)[C@H]([C@@H](C)O)NC2=O)C(=O)N[C@@H](CO)C(=O)N[C@H](C(=O)O)CSSC[C@H](NC(=O)[C@@H](N)Cc2ccc(O)cc2)C(=O)N[C@@H](CCCCN)C(=O)N[C@@H](Cc2ccccc2)C(=O)N3)cc1`, the pIC50 in assay [4] is 6.69; in assay [5], below 6.00; in assay [6], below 6.00; in assay [7] it was 6.11; in assay [8], below 6.00.

Take `C[C@@H](O)[C@@H]1NC(=O)[C@H](CCCCN)NC(=O)[C@@H](Cc2c[nH]c3ccccc23)NC(=O)[C@H](Cc2ccccc2)NC(=O)[C@H](Cc2ccccc2)NC(=O)[C@@H](N)CSSC[C@@H](C(=O)O)NC(=O)[C@H](Cc2ccccc2)NC1=O` (H-CFF[dW]KTFC-OH; disulfide 1-8): the Relative potency in assay [1] is 45; in assay [2] it was 4; in assay [3], 7.
